Measured values as given in ChEMBL document CHEMBL4261538, “Synthesis and molecular docking studies of xanthone attached amino acids as potential antimicrobial and anti-inflammatory agents” (Medchemcomm, 2017).
Active and inactive are the calls of the source. The calls are words filed in the database; no cut-off is given here.

Assays:
[1] = system: Candida albicans; assay: Antifungal activity against Candida albicans at 50 ug/ml incubated for 48 hrs by agar well diffusion method; assay type: functional; settings: read-out: DIZ
How it was run: (§1)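 Compounds dissolved in DMSO at 5 mg mL⁻¹ and 5–20 µL added to 6 mm wells, giving 25, 50, 75, 100 µg per well. Bavistin was the positive control and DMSO the negative control. Plates incubated at 28 °C for 48 h, then inhibition zone diameter (mm) measured. Values are means of three determinations.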

[2] = system: Aspergillus niger; assay: Antifungal activity against Aspergillus niger incubated for 48 to 72 hrs by microdilution method; assay type: functional
How it was run: (§2)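 Sabouraud agar plates inoculated with fungal suspension at 10⁵ CFU mL⁻¹ plus serially diluted compounds and bavistin reference, both in DMSO. Incubated at 25 °C for 48–72 h. MIC is the lowest concentration completely inhibiting growth. Values are means of three determinations.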

[3] = system: Staphylococcus aureus; assay: Antibacterial activity against Staphylococcus aureus at 50 ug/ml incubated for 24 hrs by agar well diffusion method; assay type: functional; settings: read-out: DIZ
How it was run: (§3)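 Bacteria grown in nutrient broth at 37 °C for 24 h, then subcultured at room temperature. Compounds dissolved in DMSO at 5 mg mL⁻¹ and 5–20 µL added to 6 mm wells, giving 25, 50, 75, 100 µg per well. Gentamicin was the positive control and DMSO the negative control. Plates held at 37 °C for 24 h, then inhibition zone diameter (mm) measured. Values are means of three determinations.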

[4] = system: Bacillus subtilis; assay: Antibacterial activity against Bacillus subtilis incubated for 24 hrs by microdilution method; assay type: functional
[5] = system: Escherichia coli; assay: Antibacterial activity against Escherichia coli incubated for 24 hrs by microdilution method; assay type: functional
[6] = system: Fusarium oxysporum; assay: Antifungal activity against Fusarium oxysporum at 50 ug/ml incubated for 48 hrs by agar well diffusion method; assay type: functional; settings: read-out: DIZ; how it was run: as §1
[7] = system: Klebsiella pneumoniae; assay: Antibacterial activity against Klebsiella pneumoniae at 100 ug/ml incubated for 24 hrs by agar well diffusion method; assay type: functional; settings: read-out: DIZ; how it was run: as §3
[8] = system: Bacillus subtilis; assay: Antibacterial activity against Bacillus subtilis at 25 ug/ml incubated for 24 hrs by agar well diffusion method; assay type: functional; settings: read-out: DIZ; how it was run: as §3
[9] = system: Staphylococcus aureus; assay: Antibacterial activity against Staphylococcus aureus at 75 ug/ml incubated for 24 hrs by agar well diffusion method; assay type: functional; settings: read-out: DIZ; how it was run: as §3
[10] = system: Klebsiella pneumoniae; assay: Antibacterial activity against Klebsiella pneumoniae at 25 ug/ml incubated for 24 hrs by agar well diffusion method; assay type: functional; settings: read-out: DIZ; how it was run: as §3
[11] = system: Staphylococcus aureus; assay: Antibacterial activity against Staphylococcus aureus incubated for 24 hrs by microdilution method; assay type: functional
[12] = system: Bacillus subtilis; assay: Antibacterial activity against Bacillus subtilis at 75 ug/ml incubated for 24 hrs by agar well diffusion method; assay type: functional; settings: read-out: DIZ; how it was run: as §3
[13] = system: Candida albicans; assay: Antifungal activity against Candida albicans at 100 ug/ml incubated for 48 hrs by agar well diffusion method; assay type: functional; settings: read-out: DIZ; how it was run: as §1
[14] = system: Klebsiella pneumoniae; assay: Antibacterial activity against Klebsiella pneumoniae at 50 ug/ml incubated for 24 hrs by agar well diffusion method; assay type: functional; settings: read-out: DIZ; how it was run: as §3
[15] = system: Klebsiella pneumoniae; assay: Antibacterial activity against Klebsiella pneumoniae at 75 ug/ml incubated for 24 hrs by agar well diffusion method; assay type: functional; settings: read-out: DIZ; how it was run: as §3
[16] = system: Aspergillus niger; assay: Antifungal activity against Aspergillus niger at 25 ug/ml incubated for 48 hrs by agar well diffusion method; assay type: functional; settings: read-out: DIZ; how it was run: as §1
[17] = system: Candida albicans; assay: Antifungal activity against Candida albicans at 25 ug/ml incubated for 48 hrs by agar well diffusion method; assay type: functional; settings: read-out: DIZ; how it was run: as §1
[18] = system: Staphylococcus aureus; assay: Antibacterial activity against Staphylococcus aureus at 25 ug/ml incubated for 24 hrs by agar well diffusion method; assay type: functional; settings: read-out: DIZ; how it was run: as §3
[19] = system: Bacillus subtilis; assay: Antibacterial activity against Bacillus subtilis at 50 ug/ml incubated for 24 hrs by agar well diffusion method; assay type: functional; settings: read-out: DIZ; how it was run: as §3
[20] = system: Fusarium oxysporum; assay: Antifungal activity against Fusarium oxysporum at 25 ug/ml incubated for 48 hrs by agar well diffusion method; assay type: functional; settings: read-out: DIZ; how it was run: as §1
[21] = system: Fusarium oxysporum; assay: Antifungal activity against Fusarium oxysporum at 75 ug/ml incubated for 48 hrs by agar well diffusion method; assay type: functional; settings: read-out: DIZ; how it was run: as §1
[22] = system: Erythrocyte; assay: Anti-inflammatory activity in human RBC assessed as inhibition of hypotonic solution-induced hemolysis after 10 mins by spectrophotometric method; assay type: functional, cell-based
How it was run: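 Human blood (heparinized) washed with 0.9% saline, packed cells made into a 40% v/v stock in isotonic phosphate buffer (154 mM NaCl, 10 mM sodium phosphate, pH 7.4). Stock RBC mixed with hypotonic buffer (50 mM NaCl, 10 mM phosphate, pH 7.4) plus sample at 20–100 µg mL⁻¹.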

[23] = system: Aspergillus niger; assay: Antifungal activity against Aspergillus niger at 100 ug/ml incubated for 48 hrs by agar well diffusion method; assay type: functional; settings: read-out: DIZ; how it was run: as §1
[24] = system: Candida albicans; assay: Antifungal activity against Candida albicans at 75 ug/ml incubated for 48 hrs by agar well diffusion method; assay type: functional; settings: read-out: DIZ; how it was run: as §1
[25] = system: Klebsiella pneumoniae; assay: Antibacterial activity against Klebsiella pneumoniae incubated for 24 hrs by microdilution method; assay type: functional
[26] = system: Aspergillus niger; assay: Antifungal activity against Aspergillus niger at 50 ug/ml incubated for 48 hrs by agar well diffusion method; assay type: functional; settings: read-out: DIZ; how it was run: as §1
[27] = system: Aspergillus niger; assay: Antifungal activity against Aspergillus niger at 75 ug/ml incubated for 48 hrs by agar well diffusion method; assay type: functional; settings: read-out: DIZ; how it was run: as §1
[28] = system: Staphylococcus aureus; assay: Induction of cell membrane damage in Staphylococcus aureus assessed as cell content leakage at MIC after 2 hrs by SEM analysis; assay type: functional, organism-based
[29] = system: Staphylococcus aureus; assay: Antibacterial activity against Staphylococcus aureus at 100 ug/ml incubated for 24 hrs by agar well diffusion method; assay type: functional; settings: read-out: DIZ; how it was run: as §3
[30] = system: Bacillus subtilis; assay: Antibacterial activity against Bacillus subtilis at 100 ug/ml incubated for 24 hrs by agar well diffusion method; assay type: functional; settings: read-out: DIZ; how it was run: as §3
[31] = system: Escherichia coli; assay: Antibacterial activity against Escherichia coli at 75 ug/ml incubated for 24 hrs by agar well diffusion method; assay type: functional; settings: read-out: DIZ; how it was run: as §3
[32] = system: Candida albicans; assay: Antifungal activity against Candida albicans incubated for 48 to 72 hrs by microdilution method; assay type: functional; how it was run: as §2
[33] = system: Escherichia coli; assay: Antibacterial activity against Escherichia coli at 25 ug/ml incubated for 24 hrs by agar well diffusion method; assay type: functional; settings: read-out: DIZ; how it was run: as §3
[34] = system: Fusarium oxysporum; assay: Antifungal activity against Fusarium oxysporum incubated for 48 to 72 hrs by microdilution method; assay type: functional; how it was run: as §2
[35] = system: Fusarium oxysporum; assay: Antifungal activity against Fusarium oxysporum at 100 ug/ml incubated for 48 hrs by agar well diffusion method; assay type: functional; settings: read-out: DIZ; how it was run: as §1
[36] = system: Escherichia coli; assay: Antibacterial activity against Escherichia coli at 100 ug/ml incubated for 24 hrs by agar well diffusion method; assay type: functional; settings: read-out: DIZ; how it was run: as §3
[37] = system: Escherichia coli; assay: Antibacterial activity against Escherichia coli at 50 ug/ml incubated for 24 hrs by agar well diffusion method; assay type: functional; settings: read-out: DIZ; how it was run: as §3

## Cl.N[C@@H](Cc1ccc(O)cc1)C(=O)Oc1ccc2c(=O)c3ccccc3oc2c1
[1]
  zone of inhibition at 50 µg/mL: 30 mm
[2]
  MIC: 21 µg/mL
[3]
  zone of inhibition at 50 µg/mL: 27 mm
[4]
  MIC: 19 µg/mL
[5]
  MIC: 20 µg/mL
[6]
  zone of inhibition at 50 µg/mL: 28 mm
[7]
  zone of inhibition at 100 µg/mL: 37 mm
[8]
  zone of inhibition at 25 µg/mL: 23 mm
[9]
  zone of inhibition at 75 µg/mL: 35 mm
[10]
  zone of inhibition at 25 µg/mL: 21 mm
[11]
  MIC: 18 µg/mL
[12]
  zone of inhibition at 75 µg/mL: 38 mm
[13]
  zone of inhibition at 100 µg/mL: 39 mm
[14]
  zone of inhibition at 50 µg/mL: 26 mm
[15]
  zone of inhibition at 75 µg/mL: 31 mm
[16]
  zone of inhibition at 25 µg/mL: 24 mm
[17]
  zone of inhibition at 25 µg/mL: 23 mm
[18]
  zone of inhibition at 25 µg/mL: 23 mm
[19]
  zone of inhibition at 50 µg/mL: 26 mm
[20]
  zone of inhibition at 25 µg/mL: 21 mm
[21]
  zone of inhibition at 75 µg/mL: 35 mm
[22]
  IC50: 32 µg/mL
[23]
  zone of inhibition at 100 µg/mL: 40 mm
[24]
  zone of inhibition at 75 µg/mL: 36 mm
[25]
  MIC: 17 µg/mL
[26]
  zone of inhibition at 50 µg/mL: 31 mm
[27]
  zone of inhibition at 75 µg/mL: 38 mm
[28]
  Activity: Active
[29]
  zone of inhibition at 100 µg/mL: 39 mm
[30]
  zone of inhibition at 100 µg/mL: 40 mm
[31]
  zone of inhibition at 75 µg/mL: 34 mm
[32]
  MIC: 23 µg/mL
[33]
  zone of inhibition at 25 µg/mL: 21 mm
[34]
  MIC: 23 µg/mL
[35]
  zone of inhibition at 100 µg/mL: 41 mm
[36]
  zone of inhibition at 100 µg/mL: 39 mm
[37]
  zone of inhibition at 50 µg/mL: 26 mm
